From ChEMBL document CHEMBL1124445, “Synthesis and pharmacology of a series of 3- and 4-(phosphonoalkyl)pyridine- and -piperidine-2-carboxylic acids. Potent N-methyl-D-aspartate receptor antagonists” (J Med Chem, 1989)

What was measured:
Mus musculus = assay: Ability to protect against NMDA-induced lethality in mice after intraperitoneal administration; assay type: functional; details: ip, read-out: MED
Outline: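 Mice received the test drug ip 30 min before NMDA at 200 mg/kg ip; compounds were racemic. Five animals per dose. The endpoint was survival for more than 30 min after the NMDA injection. MED is the dose at which at least three of the five mice survived. The highest dose tested was 160 mg/kg.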

[1] = Compound was evaluated for the inhibition of the binding of [3H]-CPP against NMDA receptor in mice
Outline: (§1)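 Racemic compounds tested for displacement of [3H]CPP binding to the NMDA receptor. Affinity reported as IC50 in nM.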

[2] = Percent displacement determined by inhibition of [3H]-CPP binding against N-methyl-D-aspartate glutamate receptor in mice at 10 uM
[3] = Percent displacement determined by inhibition of [3H]CPP binding against NMDA receptor in mice at 10 uM
[4] = Compound was evaluated for the inhibition of the binding of [3H]CPP against N-methyl-D-aspartate glutamate receptor in mice; outline: as §1
[5] = Compound was evaluated for the inhibition of the binding of [3H]CPP against NMDA in mice

| Structure (SMILES) | minimal effective dose (Mus musculus) | Displacement [2] | also measured |
| --- | --- | --- | --- |
| O=C(O)[C@@H]1C[C@H](CP(=O)(O)O)CCN1 [SELFOTEL] | 10 mg/kg | – | IC50 [1]: 95 nM |
| O=C(O)[C@@H]1C[C@H](CCCCP(=O)(O)O)CCN1 | > 160 mg/kg | 26% | – |
| O=C(O)c1cc(CP(=O)(O)O)ccn1 | > 160 mg/kg | – | Displacement [3]: 4% |
| O=C(O)c1ncccc1CCP(=O)(O)O | > 160 mg/kg | – | IC50 [1]: 3500 nM |
| O=C(O)c1ncccc1/C=C\P(=O)(O)O | > 160 mg/kg | 20% | – |
| O=C(O)[C@H]1NCCC[C@H]1CCP(=O)(O)O | 160 mg/kg | – | IC50 [1]: 1000 nM |
| O=C(O)c1ncccc1CP(=O)(O)O | > 160 mg/kg | – | Displacement [3]: -18% |
| O=C(O)c1ncccc1/C=C/P(=O)(O)O | > 160 mg/kg | 26% | – |
| O=C(O)c1cc(CCCP(=O)(O)O)ccn1 | > 160 mg/kg | 34% | – |
| O=C(O)[C@@H]1C[C@H](CCCP(=O)(O)O)CCN1 | 40 mg/kg | – | IC50 [4]: 120 nM |
| O=C(O)c1cc(CCP(=O)(O)O)ccn1 | > 160 mg/kg | – | IC50 [4]: 3500 nM |
| O=C(O)C1CN(CCCP(=O)(O)O)CCN1 (stereo unspecified) | 2.5 mg/kg | – | IC50 [4]: 72 nM |
| O=C(O)c1cc(CCCCP(=O)(O)O)ccn1 | > 160 mg/kg | 25% | – |
| O=C(O)[C@H]1NCCC[C@H]1CP(=O)(O)O | – | 19% | – |
| NC(CCCCCP(=O)(O)O)C(=O)O (stereo unspecified) [AP-7] | 160 mg/kg | – | IC50 [5]: 320 nM |
| O=C(O)[C@@H]1C[C@H](CCP(=O)(O)O)CCN1 | > 160 mg/kg | – | IC50 [4]: 6600 nM |
